# Measured values: ChEMBL document CHEMBL1128579, “The role of charge in polyamine analogue recognition” (J Med Chem, 1995)
# Columns and labels:
# [1] = test system: L1210; assay: Impact (100 uM) on polyamine(Spd) pools in L1210 cells, expressed relative to untreated controls (control = 100%).; type: functional, Mus musculus
# How it was run: (§1)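 Logarithmic-phase murine L1210 cells grown 48 h with analogue at the stated concentration. Cells washed twice in cold RPMI-1640 and extracted with 0.6 N perchloric acid; supernatants held at -20 °C, then analysed by HPLC. Put, Spd and Spm given relative to untreated controls (100%); intracellular analogue given as pmol/10^6 cells.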
# [2] = test system: L1210; assay: Impact on polyamine biosynthetic enzyme, S-adenosyl-L-methionine decarboxylase in L1210 cells treated with the compound for 6 hr.; type: cell-based; set-up: concentration or dose not given beside the values
# How it was run: (§2)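 L1210 cells treated with analogue: 4 h for ODC, 6 h for AdoMetDC, 48 h for SSAT. ODC and AdoMetDC measured as 14CO2 released from [14C]carboxyl-labeled L-ornithine or S-adenosyl-L-methionine. SSAT measured as [14C]acetylspermidine formed from SPD and [14C]acetyl-CoA. Triplicate runs, each with untreated and positive controls (10 μM DENSPM for ODC and AdoMetDC). Activity given as % of untreated control.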
# [3] = Titrimetrically measured pKa4 value of the compound; type: physicochemical; conditions: read-out: pKa4
# How it was run: (§3)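 pKa values determined by titration; relative abundance of each ionic species then calculated for pH 7.4.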
# [4] = Titrimetrically measured pKa3 value of the compound; type: physicochemical; conditions: read-out: pKa3; how it was run: as §3
# [5] = test system: L1210; assay: Inhibitory concentration against L1210 cells on 96 hr incubation.; type: functional, cell-based; conditions: Mus musculus, L1210, 96 h
# How it was run: (§4)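 Murine L1210 leukemia cells in suspension in RPMI-1640 with 10% NuSerum, HEPES-MOPS and 1 mM aminoguanidine, 37 °C, 5% CO2. Log-phase cultures at (0.5-1.0) × 10^5 cells/mL treated with filtered aqueous analogue for 48 h, then reseeded and grown a further 48 h. Cells counted by Coulter counter. IC50 is the concentration giving 50% of control growth, corrected for initial inoculum.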
# [6] = target: T1, Ornithine decarboxylase (Mus musculus) (UniProt P00860); assay: Impact on polyamine biosynthetic enzyme, Ornithine decarboxylase in L1210 cells treated with the compound for 4 hr.; type: cell-based; set-up: concentration or dose not given beside the values; how it was run: as §2
# T1 sequence (whole entry): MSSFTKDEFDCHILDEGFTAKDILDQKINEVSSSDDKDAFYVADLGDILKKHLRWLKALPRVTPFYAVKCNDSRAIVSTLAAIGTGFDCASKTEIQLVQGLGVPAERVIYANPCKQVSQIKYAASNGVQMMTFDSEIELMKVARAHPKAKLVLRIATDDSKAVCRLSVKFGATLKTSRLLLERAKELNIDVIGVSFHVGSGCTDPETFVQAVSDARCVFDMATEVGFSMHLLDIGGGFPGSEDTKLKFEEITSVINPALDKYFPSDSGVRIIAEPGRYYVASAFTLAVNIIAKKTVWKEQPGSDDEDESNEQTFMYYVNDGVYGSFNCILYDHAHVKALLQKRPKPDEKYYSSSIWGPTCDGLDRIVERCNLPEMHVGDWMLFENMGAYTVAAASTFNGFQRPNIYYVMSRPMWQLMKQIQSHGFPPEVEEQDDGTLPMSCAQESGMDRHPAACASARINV
# [7] = Titrimetrically measured pKa2 value of the compound; type: physicochemical; conditions: read-out: pKa2; how it was run: as §3
# [8] = test system: L1210; assay: Impact (100 uM) on polyamine(Put) pools in L1210 cells, expressed relative to untreated controls (control = 100%).; type: functional, Mus musculus; how it was run: as §1
# [9] = test system: L1210; assay: Concentration inhibiting radiolabeled spermidine transport in L1210 cells.; type: functional, cell-based, Mus musculus
# How it was run: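 Competition with [3H]- or [14C]spermidine uptake into L1210 leukemia cells. Cells incubated 20 min at 37 °C in RPMI-1640 with 1, 2, 4, 6, 8 and 10 μM radiolabeled SPD, alone or plus 10, 25 or 50 μM analogue. Cells pelleted at 0–4 °C, washed with cold medium containing 1 μM SPD, NaOH-dissolved, then scintillation counted. Ki taken from Lineweaver–Burk plots as simple competitive inhibition.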
# [10] = test system: L1210; assay: Impact (100 uM) on polyamine(Spm) pools in L1210 cells, expressed relative to untreated controls (control = 100%).; type: functional, Mus musculus; how it was run: as §1
# [11] = target: Spermidine/spermine N(1)-acetyltransferase (SAT) (Mus musculus) (UniProt Q6P8J2+P48026); assay: Impact on polyamine biosynthetic enzyme Spermidine N-acetyl-transferase in L1210 cells treated with the compound for 48 hr.; type: cell-based; set-up: concentration or dose not given beside the values; how it was run: as §2
# Spermidine/spermine N(1)-acetyltransferase (SAT) (Mus musculus), sequence (P48026 whole entry, looked up): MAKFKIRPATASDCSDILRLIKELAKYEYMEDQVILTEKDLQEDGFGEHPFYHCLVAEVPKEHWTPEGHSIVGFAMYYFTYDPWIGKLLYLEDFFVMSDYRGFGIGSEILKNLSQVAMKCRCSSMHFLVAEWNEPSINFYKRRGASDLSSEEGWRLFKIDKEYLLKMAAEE
# Spermidine/spermine N(1)-acetyltransferase (SAT) (Mus musculus), sequence (Q6P8J2 whole entry, looked up): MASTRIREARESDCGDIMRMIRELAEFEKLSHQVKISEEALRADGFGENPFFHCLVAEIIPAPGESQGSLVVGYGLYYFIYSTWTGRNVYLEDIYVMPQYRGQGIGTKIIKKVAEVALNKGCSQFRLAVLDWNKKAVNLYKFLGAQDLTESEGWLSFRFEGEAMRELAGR
# [12] = Titrimetrically measured pKa1 value of the compound; type: physicochemical; conditions: read-out: pKa1; how it was run: as §3
# [13] = test system: L1210; assay: Impact (2 uM) on polyamine(Put) pools in L1210 cells, expressed relative to untreated controls (control = 100%).; type: functional, Mus musculus; how it was run: as §1
# [14] = test system: L1210; assay: Impact (2 uM) on polyamine(Spm) pools in L1210 cells, expressed relative to untreated controls (control = 100%).; type: functional, Mus musculus; how it was run: as §1
# [15] = test system: L1210; assay: Level (2 uM) in L1210 cells.; type: functional, Mus musculus; how it was run: as §1
# [16] = test system: L1210; assay: Impact (2 uM) on polyamine(Spd) pools in L1210 cells, expressed relative to untreated controls (control = 100%).; type: functional, Mus musculus; how it was run: as §1
# [17] = test system: L1210; assay: Inhibitory concentration against L1210 cells on 96h incubation.; type: functional, cell-based; conditions: Mus musculus, L1210, 96 h; how it was run: as §4
# [18] = test system: L1210; assay: Level (100 uM) in L1210 cells.; type: functional, Mus musculus; how it was run: as §1
# [19] = test system: L1210; assay: Impact (30 uM) on polyamine(Put) pools in L1210 cells, expressed relative to untreated controls (control = 100%).; type: functional, Mus musculus; how it was run: as §1
# [20] = test system: L1210; assay: Level (30 uM) in L1210 cells.; type: functional, Mus musculus; how it was run: as §1
# [21] = test system: L1210; assay: Impact (30 uM) on polyamine(Spm) pools in L1210 cells, expressed relative to untreated controls (control = 100%).; type: functional, Mus musculus; how it was run: as §1
# [22] = test system: L1210; assay: Impact (30 uM) on polyamine(Spd) pools in L1210 cells, expressed relative to untreated controls (control = 100%).; type: functional, Mus musculus; how it was run: as §1
pKa [3],pKa [4],IC50 [5] [µM],Control [6] [%],pKa [7],Control [11] [%],pKa [12],IC50 [17] [µM],SMILES,Polyamine pools [1] [%],Control [2] [%],Polyamine pools [8] [%],Ki [9] [µM],Polyamine pools [10] [%],also measured
3.77,4.43,80,90,7.64,87,9.23,–,c1cc(CNCCCCNCc2ccncc2)ccn1,95,100,87,> 500,99,–
4.93,5.69,> 100,100,8.85,140,9.81,–,c1cc(CCNCCCCNCCc2ccncc2)ccn1,85,100,124,> 500,96,–

# Second part, the compound before the results:
SMILES,pKa [3],pKa [4],IC50 [5] [µM],Control [6] [%],pKa [7],Control [11] [%],pKa [12],IC50 [17] [µM],Polyamine pools [1] [%],Control [2] [%],Polyamine pools [8] [%],Ki [9] [µM],Polyamine pools [10] [%],also measured
NCCCNCCCCNCCCN [SPERMINE],7.95,8.82,–,–,10.1,–,10.9,–,–,–,–,–,–,–
C(CCNCC1CCNCC1)CNCC1CCNCC1,8.45,9.43,0.1,6,10.7,325,10.9,–,–,39,–,4.9,–,Polyamine pools [13]: 0%; Polyamine pools [14]: 50%; Analogue level [15]: 2518 pM (10e6*cells)-1; Polyamine pools [16]: 5%
FC(F)(F)CNCCCNCCCCNCCCNCC(F)(F)F,4.09,4.81,–,100,9.41,97,10.5,> 100,103,100,103,285,108,Analogue level [18]: <20 pM (10e6*cells)-1
CCNCCCNCCCCNCCCNCC [BIS(ETHYL)SPERMINE],–,–,–,3,–,460,–,0.2,–,28,–,–,–,Polyamine pools [19]: 0%; Analogue level [20]: 1780 pM (10e6*cells)-1; Polyamine pools [21]: 22%; Polyamine pools [22]: 0%
